Experiments:
Assay type in all cases: functional
Mus musculus [1] = assay: Compound was evaluated for anticonvulsant activity when administered 10 mg/kg orally in mice Maximal electroshock (MES); settings: route oral
Procedure, shortened: (§1)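 Female Swiss CD1 mice (18-23 g), groups of 10, were dosed orally at 20 mL/kg. Test compounds were given in dilute HCl (pH 3) and references in 5% gum tragacanth, 60 min before a 60-V alternating current for 0.3 s through corneal electrodes. Protection meant abolition of the hindlimb tonic extensor component.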

Mus musculus [2] = assay: Compound was evaluated for the sedative property by the rotarod test at 10 mg/kg
Procedure, shortened: (§2)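 Motor coordination was tested on the rotorod in groups of 10 female Swiss CD1 mice (18-23 g). Drug or vehicle was given orally, test compounds in dilute HCl (pH 3), 60 min before testing.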

Mus musculus [3] = assay: Compound was evaluated for Bicuculline-induced seizures (anticonvulsant activity) when administered 10 mg/kg orally in mice; settings: route oral
Procedure, shortened: (§3)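 Female Swiss albino CD1 mice (18-23 g), oral dosing (20 mL/kg); test compounds dissolved in dilute HCl (pH 3), reference drugs suspended in 5% gum tragacanth. Bicuculline challenge, scoring protection from seizures and from lethality. […] Weakly active agents reported as percent protected at the stated dose.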

Papio hamadryas = organism: Papio hamadryas; assay: Antagonist activity to generalized seizures Photically induced seizures in senegalese Papio papio baboons
Procedure, shortened: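 Naturally photosensitive baboons of both sexes (4-7 kg) were dosed orally, test compounds in dilute HCl (pH 3) and references in 5% gum tragacanth, at 4 mL/kg. They were photically stimulated at hourly intervals afterwards, and the myoclonic response was graded after Killam. Threshold active dose is the first dose that protected at least two of four animals for at least 2 h.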

Mus musculus [4] = assay: Anticonvulsant activity in Clonic seizures when administered orally in mice; settings: po
Procedure, shortened: (§4)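 Female Swiss CD1 mice (18-23 g) were dosed orally at 20 mL/kg, test compounds in dilute HCl (pH 3) and references in gum tragacanth. Protection against bicuculline- or pentylenetetrazole-induced clonic/tonic seizures and lethality was scored.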

Mus musculus [5] = assay: Anticonvulsant activity in tonic seizures when administered orally in mice; settings: po
Mus musculus [6] = assay: Compound was evaluated for Bicuculline-induced lethality (anticonvulsant activity) when administered 20 mg/Kg orally in mice; procedure, shortened: as §3
Mus musculus [7] = assay: Anticonvulsant activity in Maximal electroshock (MES) when administered orally in mice; settings: po; procedure, shortened: as §1
Mus musculus [8] = assay: Compound was evaluated for the sedative properties by the rotarod test when 100 mg/Kg was administered in mice; procedure, shortened: as §2
Rattus norvegicus = organism: Rattus norvegicus; assay: Antagonist activity to generalized seizures kindled amygdaloid seizures in rats
Procedure, shortened: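 Male Sprague-Dawley rats (200-500 g), groups of 10, carried platinum electrodes in the right basolateral amygdala. They counted as kindled after stage-5 seizures on 3 consecutive days at 30-90 μA. A control stimulation was followed by an oral dose (5 mL/kg) and restimulation 1 h later. After-discharge duration and Racine seizure stage were compared with vehicle.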

Mus musculus [9] = assay: Compound was evaluated for Bicuculline-induced seizures (anticonvulsant activity)when administered orally in mice; settings: po; procedure, shortened: as §3
Mus musculus [10] = assay: Compound was evaluated for the sedative property by the rotarod test at 1 mg/kg; procedure, shortened: as §2
Mus musculus [11] = assay: Compound was evaluated for Bicuculline-induced seizures (anticonvulsant activity) when administered 1 mg/kg orally in mice; settings: route oral; procedure, shortened: as §3
Mus musculus [12] = assay: Compound was evaluated for anticonvulsant activity when administered 1 mg/kg orally in mice Maximal electroshock (MES); settings: route oral; procedure, shortened: as §1
Mus musculus [13] = assay: Evaluated for Bicuculline-induced lethality (anticonvulsant activity) when administered orally in mice.; settings: po; procedure, shortened: as §3
Mus musculus [14] = assay: Evaluated for Bicuculline-induced seizures (anticonvulsant activity) when administered orally in mice.; settings: po; procedure, shortened: as §4
Mus musculus [15] = assay: Compound was evaluated for the sedative property by the rotarod test at 20 mg/kg; procedure, shortened: as §2
Mus musculus [16] = assay: Evaluated for anticonvulsant activity when administered orally in mice by Maximal electroshock (MES).; settings: po; procedure, shortened: as §1
Mus musculus [17] = assay: Compound was evaluated for the sedative property by the rotarod test at 150 mg/kg; procedure, shortened: as §2

## OC1CCN(c2ccc(-c3ccccn3)nn2)CC1
Mus musculus [1]
  Protected: 0%
Mus musculus [2]
  Protected: 20%
Mus musculus [3]
  Protected: 0%

## O=C1NC(=O)C(c2ccccc2)(c2ccccc2)N1 [PHENYTOIN]
Papio hamadryas
  Threshold active dose: 50 mg/kg
Mus musculus [4]
  ED50: > 80 mg/kg
Mus musculus [5]
  ED50: 7 mg/kg
Mus musculus [6]
  Protected: 25%
Mus musculus [7]
  ED50: 23 mg/kg
Mus musculus [8]
  Protected: 30%
Rattus norvegicus
  Threshold active dose: 20 mg/kg
Mus musculus [9]
  ED50: 11 mg/kg

## CN(C)C(=O)OC1CCN(c2ccc(-c3ccc(Cl)cc3Cl)nn2)CC1
Mus musculus [10]
  Protected: 20%
Mus musculus [11]
  Protected: 30%
Mus musculus [12]
  Protected: 66%

## O=C1CCN(c2ccc(-c3ccc(Cl)cc3Cl)nn2)CC1
Mus musculus [13]
  ED50: 7 mg/kg
Mus musculus [14]
  ED50: 7.3 mg/kg
Mus musculus [15]
  Protected: 50%
Mus musculus [16]
  ED50: 5 mg/kg

## OC1CCN(c2ccc(-c3cc(Cl)ccc3Cl)nn2)CC1
Mus musculus [13]
  ED50: 101 mg/kg
Mus musculus [17]
  Protected: 10%
